Data as given in ChEMBL document CHEMBL3272288, “Cannabinoids. Synthesis and central nervous system activity of 8-substituted 10-hydroxy-5,5-dimethyl-5H-[1]benzopyrano[4,3-c]pyridine and derivatives” (1977).
The source made the active and inactive calls. The calls are words filed in the database; no cut-off is given here.

Columns and labels:
Mus musculus [1] = test: Antianxiety activity in albino BALB/cJ mouse assessed as decrease in foot shock-induced fighting behavior at 10 mg/kg, po by tranquilizer activity test; type: functional
Mus musculus [2] = test: Antidepressant activity in mouse assessed as potentiation of (+/-)Dopa-induced motor responses at 5 mg/kg, po challenged with Dopa after 4 hrs compound treatment; type: functional, organism-based; design: dose 5 mg/kg
Mus musculus [3] = test: Analgesic activity in po dosed mouse assessed as inhibition of acetic acid-induced writhing; type: functional
Rattus norvegicus [4] = test: Antipsychotic activity in Long-Evens rat assessed as reduction in methamphetamine-induced hyperactivity at 5 mg/kg, po; type: functional
Canis familiaris = test: Antianxiety activity in po dosed beagle-like dog assessed as minimum dose required to produce moderate ataxia; type: functional, Canis lupus familiaris
Method in brief: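 Minimum dose producing ataxia, with two or more dogs per dose.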

Rattus norvegicus [5] = test: Antianxiety activity in Long-Evens rat assessed as decrease in motor activity at 2 mg/kg, po by tranquilizer activity test; type: functional
Rattus norvegicus [6] = test: Antianxiety activity in Long-Evens rat assessed as decrease in motor activity at 5 mg/kg, po by tranquilizer activity test; type: functional
Rattus norvegicus [7] = test: Hyperexcitability activity in Long-Evens black-hooded rat assessed as behavioral responses to tactile stimulation at 10 mg/kg, po; type: functional, organism-based; design: dose 10 mg/kg
Method in brief: (§1)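 Rats randomly split into groups of four, dosed orally, then held singly in a sound-attenuated room. At 1, 2, 3 and 4 h each was probed with a wooden rod and scored for exaggerated motor reaction, squeaking and biting (maximum 16 per response). Index is the summed score of the three responses divided by the maximum of 48.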

Mus musculus [8] = test: Increase in foot shock-induced fighting behavior in albino BALB/cJ mouse at 5 mg/kg, po by tranquilizer activity test; type: functional
Rattus norvegicus [9] = test: Antianxiety activity in Long-Evens rat assessed as decrease in motor activity at 10 mg/kg, po by tranquilizer activity test; type: functional
Rattus norvegicus [10] = test: Analgesic activity in po dosed Sprague-Dawley rat by tail flick assay; type: functional
Felis catus [11] = test: Sedative-hypnotic activity in cat assessed as change in total sleep time at 0.5 mg/kg, po after 12 hrs; type: functional
Method in brief: (§2)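 Total sleep time was recorded 12 h after drug, with two or more cats per dose. The value is the change in minutes from paired control experiments; a negative value means decreased sleep.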

Rattus norvegicus [12] = test: Antipsychotic activity in Long-Evens rat assessed as increase in methamphetamine-induced hyperactivity at 5 mg/kg, po; type: functional
Rattus norvegicus [13] = test: Antipsychotic activity in Long-Evens rat assessed as increase in methamphetamine-induced hyperactivity at 10 mg/kg, po; type: functional
Mus musculus [14] = test: Antianxiety activity in albino BALB/cJ mouse assessed as decrease in foot shock-induced fighting behavior at 5 mg/kg, po by tranquilizer activity test; type: functional
Felis catus [15] = test: Sedative-hypnotic activity in cat assessed as change in total sleep time at 1 mg/kg, po after 12 hrs; type: functional; method in brief: as §2
Felis catus [16] = test: Sedative-hypnotic activity in cat assessed as change in total sleep time at 0.1 mg/kg, po after 12 hrs; type: functional; method in brief: as §2
Rattus norvegicus [17] = test: Antipsychotic activity in Long-Evens rat assessed as reduction in methamphetamine-induced hyperactivity at 10 mg/kg, po; type: functional
Felis catus [18] = test: Sedative-hypnotic activity in cat assessed as change in total sleep time at 5 mg/kg, po after 12 hrs; type: functional; method in brief: as §2
Rattus norvegicus [19] = test: Hyperexcitability activity in Long-Evens black-hooded rat assessed as behavioral responses to tactile stimulation at 20 mg/kg, po; type: functional, organism-based; design: dose 20 mg/kg; method in brief: as §1
Rattus norvegicus [20] = test: Hyperexcitability activity in Long-Evens black-hooded rat assessed as behavioral responses to tactile stimulation at 80 mg/kg, po; type: functional, organism-based; design: dose 80 mg/kg; method in brief: as §1
Felis catus [21] = test: Sedative-hypnotic activity in cat assessed as change in total sleep time at 0.25 mg/kg, po after 12 hrs; type: functional; method in brief: as §2
Rattus norvegicus [22] = test: Antianxiety activity in Long-Evens rat assessed as decrease in motor activity at 20 mg/kg, po by tranquilizer activity test; type: functional
Rattus norvegicus [23] = test: Antipsychotic activity in Long-Evens rat assessed as reduction in methamphetamine-induced hyperactivity at 20 mg/kg, po; type: functional
Rattus norvegicus [24] = test: Antipsychotic activity in Long-Evens rat assessed as increase in methamphetamine-induced hyperactivity at 20 mg/kg, po; type: functional
Rattus norvegicus [25] = test: Antipsychotic activity in Long-Evens rat assessed as reduction in methamphetamine-induced hyperactivity at 2 mg/kg, po; type: functional
Felis catus [26] = test: Sedative-hypnotic activity in cat assessed as change in total sleep time at 2.5 mg/kg, po after 12 hrs; type: functional; method in brief: as §2

Row | Compound | inhibition in vivo at 10 mg/kg (Mus musculus [1]) | Activity (Mus musculus [2]) | ED50 (Mus musculus [3]) | inhibition in vivo at 5 mg/kg (Rattus norvegicus [4]) | Activity (Canis familiaris) | inhibition in vivo at 5 mg/kg (Rattus norvegicus [6]) | Activity (Rattus norvegicus [7]) | inhibition in vivo at 10 mg/kg (Rattus norvegicus [9]) | ED50 (Rattus norvegicus [10]) | inhibition in vivo at 10 mg/kg (Rattus norvegicus [17]) | other results
1 | CCCCCC(C)C(C)c1cc(OC(C)=O)c2c(c1)OC(C)(C)c1ccncc1-2 (stereo not drawn) | 48% | Active | 3.3 mg/kg | 46% | <5 mg/kg | 86% | – | – | – | – | inhibition in vivo at 2 mg/kg (Rattus norvegicus [5]): 43%
2 | CCCCCC(C)C(C)c1cc(OC(=O)CCCN2CCCCC2)c2c(c1)OC(C)(C)c1ccncc1-2.Cl (stereo not drawn) | – | Active | 4 mg/kg | 40% | – | 43% | Active | 63% | – | – | Activity (Mus musculus [8]): 3%
3 | CC(CCCc1ccc(F)cc1)c1cc(O)c2c(c1)OC(C)(C)c1cc[n+]([O-])cc1-2 (stereo not drawn) | 24% | Active | > 10 mg/kg | 16% | – | 18% | inactive | – | > 40 mg/kg | – | –
4 | C#CCN1CCC2=C(C1)c1c(O)cc(C(C)CCCc3ccc(F)cc3)cc1OC2(C)C (stereo not drawn) | 47% | Active | 5.3 mg/kg | 25% | 1 mg/kg | – | Active | 57% | 3.7 mg/kg | – | Time (Felis catus [11]): 99 min
5 | CCCCCC(C)C(C)c1cc(O)c2c(c1)OC(C)(C)c1cc[n+]([O-])cc1-2 (stereo not drawn) | 44% | Active | 8.6 mg/kg | – | – | 14% | inactive | 40% | > 40 mg/kg | – | Activity (Rattus norvegicus [12]): 42%; Activity (Rattus norvegicus [13]): 12%; Time (Felis catus [11]): 59 min
6 | CCCCCc1cc(O)c2c(c1)OC(C)(C)[C@@H]1CCC(C)=C[C@@H]21 [DRONABINOL] | – | Active | 43 mg/kg | 15% | 4 mg/kg | – | – | 39% | 27.2 mg/kg | – | inhibition in vivo at 5 mg/kg (Mus musculus [14]): 36%; Time (Felis catus [15]): 29 min
7 | CC(CCCc1ccc(F)cc1)c1cc(O)c2c(c1)OC(C)(C)c1ccncc1-2 (stereo not drawn) | – | Active | 7.1 mg/kg | 40% | – | 34% | – | – | 5.7 mg/kg | – | inhibition in vivo at 5 mg/kg (Mus musculus [14]): 58%
8 | C#CCN1CCC2=C(C1)c1c(O)cc(C(C)C(C)CCCCC)cc1OC2(C)C (stereo not drawn) | – | Active | 4.3 mg/kg | 59% | 1 mg/kg | – | – | 51% | 13.8 mg/kg | – | inhibition in vivo at 5 mg/kg (Mus musculus [14]): 48%; Time (Felis catus [16]): 100 min
9 | CCCCCC(C)C(C)c1cc(OCCCN2CCCCC2)c2c(c1)OC(C)(C)c1ccncc1-2.Cl (stereo not drawn) | – | Active | – | – | – | – | – | – | > 40 mg/kg | 15% | Time (Felis catus [18]): -153 min; Activity (Rattus norvegicus [19]): inactive; Activity (Rattus norvegicus [20]): inactive
10 | CCCCCC(C)C(C)c1cc(O)c2c(c1)OC(C)(C)c1ccncc1-2 (stereo not drawn) | 36% | Active | 3.3 mg/kg | 61% | <1 mg/kg | 79% | – | – | 3.07 mg/kg | – | inhibition in vivo at 5 mg/kg (Mus musculus [14]): 29%; Time (Felis catus [16]): 225 min; Time (Felis catus [21]): 193 min
11 | CCCCCC(C)C(C)c1cc(OC)c2c(c1)OC(C)(C)c1ccncc1-2 (stereo not drawn) | 29% | Active | 158 mg/kg | – | 2 mg/kg | – | inactive | 37% | > 200 mg/kg | 12% | Activity (Rattus norvegicus [12]): 15%; Time (Felis catus [18]): 102 min; Time (Felis catus [15]): 58 min; inhibition in vivo at 20 mg/kg (Rattus norvegicus [22]): 46%; Activity (Rattus norvegicus [20]): inactive
12 | C#CCOc1cc(C(C)C(C)CCCCC)cc2c1-c1cnccc1C(C)(C)O2 (stereo not drawn) | 6% | Active | > 40 mg/kg | – | 2 mg/kg | 27% | inactive | – | > 40 mg/kg | 31% | Time (Felis catus [18]): 114 min; inhibition in vivo at 20 mg/kg (Rattus norvegicus [23]): 42%; Time (Felis catus [15]): 82 min
13 | CCCCCC(C)C(C)c1cc(OCCCN2CCOCC2)c2c(c1)OC(C)(C)c1ccncc1-2.Cl (stereo not drawn) | – | Active | – | – | – | – | – | – | > 40 mg/kg | – | Activity (Rattus norvegicus [13]): 13%; Time (Felis catus [18]): -11 min; Activity (Rattus norvegicus [24]): 28%; Activity (Rattus norvegicus [19]): inactive; Activity (Rattus norvegicus [20]): inactive
14 | CCCCCC(C)C(C)c1cc(OC(=O)OCC)c2c(c1)OC(C)(C)c1ccncc1-2 (stereo not drawn) | 12% | Active | 5.2 mg/kg | 66% | – | 93% | – | – | – | – | inhibition in vivo at 2 mg/kg (Rattus norvegicus [25]): 37%
15 | C=CCOc1cc(C(C)CCCc2ccc(F)cc2)cc2c1-c1cnccc1C(C)(C)O2 (stereo not drawn) | 17% | Active | – | – | – | – | – | – | > 40 mg/kg | 20% | Activity (Rattus norvegicus [19]): inactive; inhibition in vivo at 20 mg/kg (Rattus norvegicus [23]): 27%
16 | COc1cc(C(C)CCCc2ccc(F)cc2)cc2c1-c1cnccc1C(C)(C)O2 (stereo not drawn) | 65% | Active | – | – | 10 mg/kg | – | – | – | > 40 mg/kg | 48% | Time (Felis catus [18]): 121 min
17 | CCCCCC(C)C(C)c1cc(OCC2CC2)c2c(c1)OC(C)(C)c1ccncc1-2 (stereo not drawn) | – | Active | – | – | – | – | – | – | > 40 mg/kg | 1% | Activity (Rattus norvegicus [19]): inactive; Time (Felis catus [26]): 105 min; Activity (Rattus norvegicus [20]): inactive
